Assay results: ChEMBL document CHEMBL1268841, “Synthesis and antifungal activity of benzofuran-5-ols” (2010)
≈ marks a conversion by molar mass, not a printed value.

Assays:
Assay type in all cases: functional
[1] = test system: Candida albicans; experiment: Antifungal activity against Candida albicans KCCM 50235 after 1 day; details: KCCM 50235, 24 h
Procedure, shortened: (§1)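 MIC found by twofold broth dilution in modified Sabouraud dextrose broth. Approximately 1 × 10⁵ cells/mL inoculated. Final agent concentrations ranged from 0.2 to 50.0, compared against fluconazole and 5-fluorocytosine. Read after 1 day at 37 °C.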

[2] = test system: Candida tropicalis; experiment: Antifungal activity against Candida tropicalis KCCM 50662 after 1 day; details: KCCM 50662, 24 h; procedure, shortened: as §1
[3] = test system: Pichia kudriavzevii; experiment: Antifungal activity against Candida krusei KCCM 11655 after 1 day; details: KCCM 11655, 24 h; procedure, shortened: as §1
[4] = test system: Cryptococcus neoformans; experiment: Antifungal activity against Cryptococcus neoformans KCCM 50564 after 1 day; details: KCCM 50564, 24 h; procedure, shortened: as §1
[5] = test system: Aspergillus niger; experiment: Antifungal activity against Aspergillus niger KCTC 1231 after 2 days; details: KCTC 1231, 48 h
Procedure, shortened: (§2)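 Twofold broth dilution in modified Sabouraud dextrose broth. Inoculum about 1 × 10⁵ cells/mL. Agents tested at final concentrations of 0.2 to 50.0, with fluconazole and 5-fluorocytosine as standards.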

[6] = test system: Aspergillus flavus; experiment: Antifungal activity against Aspergillus flavus KCCM 11899 after 2 days; details: KCCM 11899, 48 h; procedure, shortened: as §2

## Nc1nc(=O)[nH]cc1F [FLUCYTOSINE]
[1]
  MIC: 6.3 µg/mL (≈ 48.8 µM)
[2]
  MIC: 6.3 µg/mL (≈ 48.8 µM)
[3]
  MIC: 12.5 µg/mL (≈ 96.8 µM)
[4]
  MIC: 12.5 µg/mL (≈ 96.8 µM)
[5]
  MIC: 12.5 µg/mL (≈ 96.8 µM)
[6]
  MIC: 6.3 µg/mL (≈ 48.8 µM)

## CCOC(=O)c1c(N)oc2cc(Cl)c(O)cc12
[1]
  MIC: 12.5 µg/mL (≈ 48.9 µM)
[2]
  MIC: 12.5 µg/mL (≈ 48.9 µM)
[3]
  MIC: 25 µg/mL (≈ 97.8 µM)
[4]
  MIC: 50 µg/mL (≈ 196 µM)
[5]
  MIC: 25 µg/mL (≈ 97.8 µM)
[6]
  MIC: 12.5 µg/mL (≈ 48.9 µM)

## COC(=O)c1c(N)oc2c(C)c(C)c(O)c(Sc3ccc(C)c(C)c3)c12
[1]
  MIC: 25 µg/mL (≈ 67.3 µM)
[2]
  MIC: 25 µg/mL (≈ 67.3 µM)
[3]
  MIC: 3.2 µg/mL (≈ 8.61 µM)
[4]
  MIC: 1.6 µg/mL (≈ 4.31 µM)
[5]
  MIC: 12.5 µg/mL (≈ 33.7 µM)
[6]
  MIC: 3.2 µg/mL (≈ 8.61 µM)

## COC(=O)c1c(N)oc2c(C)c(C)c(O)c(Sc3ccc(C)cc3)c12
[1]
  MIC: 25 µg/mL (≈ 69.9 µM)
[2]
  MIC: 25 µg/mL (≈ 69.9 µM)
[3]
  MIC: 3.2 µg/mL (≈ 8.95 µM)
[4]
  MIC: 6.3 µg/mL (≈ 17.6 µM)
[5]
  MIC: 25 µg/mL (≈ 69.9 µM)
[6]
  MIC: 25 µg/mL (≈ 69.9 µM)

## COC(=O)c1c(N)oc2c(C)c(C)c(O)c(Sc3ccccc3)c12
[1]
  MIC: 25 µg/mL (≈ 72.8 µM)
[2]
  MIC: 25 µg/mL (≈ 72.8 µM)
[3]
  MIC: 6.3 µg/mL (≈ 18.3 µM)
[4]
  MIC: 1.6 µg/mL (≈ 4.66 µM)
[5]
  MIC: 12.5 µg/mL (≈ 36.4 µM)
[6]
  MIC: 25 µg/mL (≈ 72.8 µM)

## COC(=O)c1c(N)oc2c(C)c(C)c(O)c(Sc3cccc(F)c3)c12
[1]
  MIC: > 50 µg/mL
[2]
  MIC: 50 µg/mL (≈ 138 µM)
[3]
  MIC: 25 µg/mL (≈ 69.2 µM)
[4]
  MIC: 6.3 µg/mL (≈ 17.4 µM)
[5]
  MIC: 1.6 µg/mL (≈ 4.43 µM)
[6]
  MIC: 3.2 µg/mL (≈ 8.85 µM)

## N#Cc1c(N)oc2ccc(O)cc12
[1]
  MIC: 12.5 µg/mL (≈ 71.8 µM)
[2]
  MIC: 6.3 µg/mL (≈ 36.2 µM)
[3]
  MIC: 25 µg/mL (≈ 144 µM)
[4]
  MIC: 12.5 µg/mL (≈ 71.8 µM)
[5]
  MIC: 6.3 µg/mL (≈ 36.2 µM)
[6]
  MIC: 12.5 µg/mL (≈ 71.8 µM)

## COC(=O)C(C#N)C1=C(Cl)C(=O)C(C)=C(C)C1=O (stereo not drawn)
[1]
  MIC: 50 µg/mL (≈ 187 µM)
[2]
  MIC: 50 µg/mL (≈ 187 µM)
[3]
  MIC: 25 µg/mL (≈ 93.4 µM)
[4]
  MIC: 6.3 µg/mL (≈ 23.5 µM)
[5]
  MIC: 25 µg/mL (≈ 93.4 µM)
[6]
  MIC: 12.5 µg/mL (≈ 46.7 µM)

## COC(=O)c1c(N)oc2c(C)c(C)c(O)cc12
[1]
  MIC: 50 µg/mL (≈ 213 µM)
[2]
  MIC: 50 µg/mL (≈ 213 µM)
[3]
  MIC: 25 µg/mL (≈ 106 µM)
[4]
  MIC: 25 µg/mL (≈ 106 µM)
[5]
  MIC: 6.3 µg/mL (≈ 26.8 µM)
[6]
  MIC: 25 µg/mL (≈ 106 µM)

## COC(=O)c1c(N)oc2ccc(O)cc12
[1]
  MIC: 1.6 µg/mL (≈ 7.72 µM)
[2]
  MIC: 3.2 µg/mL (≈ 15.4 µM)
[3]
  MIC: 6.3 µg/mL (≈ 30.4 µM)
[4]
  MIC: 12.5 µg/mL (≈ 60.3 µM)
[5]
  MIC: 3.2 µg/mL (≈ 15.4 µM)
[6]
  MIC: 12.5 µg/mL (≈ 60.3 µM)

## COC(=O)c1c(N)oc2c(C)c(C)c(O)c(Sc3cccc(C)c3)c12
[1]
  MIC: > 50 µg/mL
[2]
  MIC: > 50 µg/mL
[3]
  MIC: > 50 µg/mL
[4]
  MIC: 1.6 µg/mL (≈ 4.48 µM)
[5]
  MIC: > 50 µg/mL
[6]
  MIC: > 50 µg/mL

## COC(=O)c1c(N)oc2cc(C)c(O)cc12
[1]
  MIC: 25 µg/mL (≈ 113 µM)
[2]
  MIC: 25 µg/mL (≈ 113 µM)
[3]
  MIC: 3.2 µg/mL (≈ 14.5 µM)
[4]
  MIC: 12.5 µg/mL (≈ 56.5 µM)
[5]
  MIC: 12.5 µg/mL (≈ 56.5 µM)
[6]
  MIC: 25 µg/mL (≈ 113 µM)

## COC(=O)c1c(N)oc2cc(Cl)c(O)cc12
[1]
  MIC: 25 µg/mL (≈ 103 µM)
[2]
  MIC: 12.5 µg/mL (≈ 51.7 µM)
[3]
  MIC: 25 µg/mL (≈ 103 µM)
[4]
  MIC: 12.5 µg/mL (≈ 51.7 µM)
[5]
  MIC: 6.3 µg/mL (≈ 26.1 µM)
[6]
  MIC: 6.3 µg/mL (≈ 26.1 µM)

## OC(Cn1cncn1)(Cn1cncn1)c1ccc(F)cc1F [FLUCONAZOLE]
[1]
  MIC: 50 µg/mL (≈ 163 µM)
[2]
  MIC: 6.3 µg/mL (≈ 20.6 µM)
[3]
  MIC: 12.5 µg/mL (≈ 40.8 µM)
[4]
  MIC: 6.3 µg/mL (≈ 20.6 µM)
[5]
  MIC: 12.5 µg/mL (≈ 40.8 µM)
[6]
  MIC: 25 µg/mL (≈ 81.6 µM)

## Cc1c(O)ccc(O)c1C
[1]
  MIC: 50 µg/mL (≈ 362 µM)
[2]
  MIC: > 50 µg/mL
[3]
  MIC: 25 µg/mL (≈ 181 µM)
[4]
  MIC: 12.5 µg/mL (≈ 90.5 µM)
[5]
  MIC: 50 µg/mL (≈ 362 µM)
[6]
  MIC: 12.5 µg/mL (≈ 90.5 µM)

## CCOC(=O)c1c(N)oc2ccc(O)cc12
[1]
  MIC: 1.6 µg/mL (≈ 7.23 µM)
[2]
  MIC: 3.2 µg/mL (≈ 14.5 µM)
[3]
  MIC: 12.5 µg/mL (≈ 56.5 µM)
[4]
  MIC: 12.5 µg/mL (≈ 56.5 µM)
[5]
  MIC: 3.2 µg/mL (≈ 14.5 µM)
[6]
  MIC: 6.3 µg/mL (≈ 28.5 µM)

## CCOC(=O)c1c(N)oc2c(C)cc(O)c(C)c12
[1]
  MIC: 6.3 µg/mL (≈ 25.3 µM)
[2]
  MIC: 6.3 µg/mL (≈ 25.3 µM)
[3]
  MIC: 3.2 µg/mL (≈ 12.8 µM)
[4]
  MIC: 12.5 µg/mL (≈ 50.1 µM)
[5]
  MIC: 12.5 µg/mL (≈ 50.1 µM)
[6]
  MIC: 12.5 µg/mL (≈ 50.1 µM)

## Cc1cc2oc(N)c(C#N)c2cc1O
[1]
  MIC: 50 µg/mL (≈ 266 µM)
[2]
  MIC: > 50 µg/mL
[3]
  MIC: 0.8 µg/mL (≈ 4.25 µM)
[4]
  MIC: 3.2 µg/mL (≈ 17 µM)
[5]
  MIC: > 50 µg/mL
[6]
  MIC: 12.5 µg/mL (≈ 66.4 µM)
